ChEMBL document CHEMBL1155789, “Design, synthesis, and evaluation of 3C protease inhibitors as anti-enterovirus 71 agents” (Bioorg Med Chem, 2008)
Active and inactive are the calls of the source. The rule behind the calls is not given here.

Key:
[1] = Inhibition of Human enterovirus 71 TW/2231/98 recombinant protease 3C expressed in Escherichia coli JM109 competent cells; design: species or system Enterovirus A71
Method in brief: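 His-tagged EV71 3C protease expressed in E. coli […] and purified on Ni–NTA. Fluorescence read at 538 nm with excitation at 355 nm. Initial velocities over the first 5 min were plotted against inhibitor concentration and fitted to a hyperbolic activity equation to give IC50.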

[2] = test system: Enterovirus A71; test: Antiviral activity against Human enterovirus 71 in human rhabdomyosarcoma cells assessed as virus-induced cell death after 72 hrs; assay type: functional, organism-based; settings: Enterovirus A
Method in brief: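 RD cells seeded at 1.1×10^5 cells/mL in DMEM with 10% FBS, grown 24-30 h at 37 °C to about 90% confluence. Virus (100 TCID50) mixed with test compound was adsorbed 1 h at 35 °C, then overlaid with DMEM, 2% FBS, 0.1% DMSO for 72 h at 35 °C. Formaldehyde fixation, crystal violet stain, A570. EC50 is 50% reduction of virus-induced cell death versus virus control. Triplicate, at least twice.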

[3] = test system: RD; test: Cytotoxicity against human RD cells; assay type: cell-based
[4] = Selectivity index, ratio of CC50 for human RD cells to EC50 for Human enterovirus 71; assay type: toxicity, cell-based; settings: for selectivity ratio: RD cells, read-out: Ratio CC50/EC50
[5] = test system: RD; test: Inhibition of Human enterovirus 71 TW/2231/98 recombinant protease 3C in human RD cells at 0.01 to 1 uM after 48 hrs by Western blotting; assay type: cell-based; settings: Enterovirus A71
Method in brief: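 Confluent RD cells in DMEM with 10% fetal calf serum were infected with EV71 TW/2231/98 at MOI 0.01 with or without compound at 0.01–1 μM. After 48 h, total lysates were run on 12% SDS–PAGE and blotted with mouse monoclonal anti-3C and anti-β-actin antibodies. Detection used an HRP anti-mouse secondary (1:2000) and ECL.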

[6] = test system: Echovirus E6; test: Antiviral activity against Human echovirus 6; assay type: functional, organism-based; settings: Enterovirus B
[7] = test system: Echovirus E9; test: Antiviral activity against Human echovirus 9; assay type: functional, organism-based; settings: Enterovirus B
[8] = (§1) Inhibition of Human enterovirus 71 TW/2231/98 recombinant protease 3C expressed in Escherichia coli JM109 competent cells by time dependent assay; design: species or system Enterovirus A71
Method in brief: (§2)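 Time-dependent inactivation: 0.5 μM 3C protease incubated with 1–10 μM inhibitor in the fluorogenic peptide assay (10 mM MES pH 6.5, 25 °C). Activity loss versus incubation time was fitted to a single exponential to give kobs. Half-life (ln2/kobs) was replotted against reciprocal inhibitor concentration to give kinact and Ki.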

[9] = test system: Enterovirus A71; test: as §1; method in brief: as §2

| IC50 [1] [µM] | Compound | EC50 [2] [µM] | CC50 [3] [µM] | further results |
| --- | --- | --- | --- | --- |
| > 20 | CCOC(=O)/C=C/[C@H](C[C@@H]1CCNC1=O)NC(=O)[C@H](Cc1ccccc1)NC(=O)OC(C)(C)C | > 20 | – | – |
| < 0.5 | O=C[C@H](C[C@@H]1CCNC1=O)NC(=O)[C@H](Cc1ccccc1)NC(=O)/C=C/c1ccc2c(c1)OCO2 | 0.16 | > 25 | – |
| < 0.5 | O=C[C@H](C[C@@H]1CCNC1=O)NC(=O)[C@H](Cc1ccccc1)NC(=O)/C=C/c1ccccc1 | 0.096 | > 25 | – |
| < 0.5 | Cc1ccc(/C=C/C(=O)N[C@@H](Cc2ccccc2)C(=O)N[C@H](C=O)C[C@@H]2CCNC2=O)cc1 | 0.026 | > 25 | selectivity ratio [4]: > 1000; Activity [5]: Active |
| 10.6 | CCOC(=O)/C=C/[C@H](C[C@@H]1CCNC1=O)NC(=O)[C@H](Cc1ccccc1)NC(=O)/C=C/c1ccc2c(c1)OCO2 | 1.8 | > 25 | – |
| < 0.5 | Cc1cc(/C=C/C(=O)N[C@@H](Cc2ccccc2)C(=O)N[C@H](C=O)C[C@@H]2CCNC2=O)no1 | 0.94 | > 25 | – |
| < 0.5 | CN(C)c1ccc(/C=C/C(=O)N[C@@H](Cc2ccccc2)C(=O)N[C@H](C=O)C[C@@H]2CCNC2=O)cc1 | 0.018 | > 25 | selectivity ratio [4]: > 1000 |
| < 0.5 | O=C[C@H](C[C@@H]1CCNC1=O)NC(=O)[C@H](Cc1ccccc1)NC(=O)OCc1ccccc1 | 0.031 | 23.6 | – |
| 10 | CCOC(=O)/C=C/[C@H](C[C@@H]1CCNC1=O)NC(=O)[C@H](Cc1ccccc1)NC(=O)/C=C/c1ccccc1 | 1.3 | 8 | – |
| – | CCOC(=O)/C=C/[C@H](C[C@@H]1CCNC1=O)NC(=O)[C@@H](CC(=O)[C@@H](NC(=O)c1cc(C)on1)C(C)C)Cc1ccc(F)cc1 [RUPINTRIVIR] | – | – | EC50 [6]: 0.043 µM; EC50 [7]: 0.015 µM |
| 8.2 | CCOC(=O)/C=C/[C@H](C[C@@H]1CCNC1=O)NC(=O)[C@H](Cc1ccccc1)NC(=O)/C=C/c1ccc(N(C)C)cc1 | 2.9 | 21.4 | Ki [8]: 2.6 µM; Kinact [9]: 0.077 min⁻¹ |

| Compound | IC50 [1] [µM] | EC50 [2] [µM] | CC50 [3] [µM] | further results |
| --- | --- | --- | --- | --- |
| O=C[C@H](C[C@@H]1CCNC1=O)NC(=O)[C@H](Cc1ccccc1)NC(=O)/C=C/c1ccc(Cl)cc1F | < 0.5 | 0.007 | 5.1 | Ratio CC50/EC50 ([4]; rd): 714 |
